Experimental data reported in ChEMBL document CHEMBL4616673 (J Med Chem, 2020).

How the values were obtained:
[1] = Acute toxicity in BALB/c mouse assessed as effect on lung at 800 mg/kg, po measured on day 14 by H and E staining based light microscopic analysis; assay type: organism-based; details: in vivo
Procedure, shortened: (§1)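 Female and male BALB/c mice, 6-8 weeks old, dosed orally within 24 h at up to 400 mg/kg (free compound) or 800 mg/kg (nanocrystal). At the end of treatment, heart, liver, spleen, lung and kidney were sectioned, stained with H&E and imaged by light microscopy.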

[2] = biological target: Dihydroorotate dehydrogenase (quinone), mitochondrial (Homo sapiens, UniProt Q02127); test: Inhibition of human DHODH using dihydroorotate as substrate and CoQ10 as co-substrate preincubated for 30 mins followed by substrate addition by DCIP coupled microplate reader assay
Sequence of Dihydroorotate dehydrogenase (quinone), mitochondrial (Q02127 whole entry): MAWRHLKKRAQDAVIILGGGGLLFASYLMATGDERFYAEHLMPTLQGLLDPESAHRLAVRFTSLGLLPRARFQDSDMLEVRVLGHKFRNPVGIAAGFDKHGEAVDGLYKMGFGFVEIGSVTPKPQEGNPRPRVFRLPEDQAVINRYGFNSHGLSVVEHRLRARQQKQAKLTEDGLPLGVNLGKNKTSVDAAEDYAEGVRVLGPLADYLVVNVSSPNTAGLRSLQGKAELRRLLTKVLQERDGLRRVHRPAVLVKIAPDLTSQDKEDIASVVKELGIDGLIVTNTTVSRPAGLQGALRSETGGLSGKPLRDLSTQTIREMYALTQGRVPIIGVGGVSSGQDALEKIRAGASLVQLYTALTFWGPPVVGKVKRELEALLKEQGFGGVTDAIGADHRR

Raji [3] = test: Cell cycle arrest in human Raji cells assessed as accumulation at S phase at 0.031 uM measured after 24 hrs by propidium iodide/RNase staining based flow cytometry (reference value: 52%); assay type: functional
[4] = Acute toxicity in BALB/c mouse assessed as effect on blood AST level at 400 mg/kg, po measured on day 14; assay type: organism-based; details: in vivo
Procedure, shortened: (§2)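 BALB/c mice, female and male, 6-8 weeks old, given oral doses within 24 h, up to 400 mg/kg (free compound) or 800 mg/kg (nanocrystal formulation). Watched for body weight loss, diarrhea, anorexia, skin ulcer and toxic death. Serum biochemistry panel was run at the end of treatment.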

NAMALVA = test: Antiproliferative activity against human NAMALWA cells assessed as reduction in cell viability measured after 48 hrs by MTT assay; assay type: functional, cell-based; details: Homo sapiens, NAMALVA, 48 h
[5] = Toxicity in NOD-SCID nude mouse xenografted with human Raji cells assessed as death at 30 mg/kg/day, po administered 6 days a week for 3 weeks; assay type: organism-based; details: in vivo
Procedure, shortened: (§3)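 Mice, 6-7 weeks old, injected s.c. with 1×10^7 Raji cells in serum-free medium plus basement membrane matrix. At 100–200 mm3 tumours, randomised (n=6). Oral dosing 6 days/week for 3 weeks: 30 mg/kg/d free compound suspended in 5% NMP/95% PEG400, or 40 or 80 mg/kg/d nanocrystal. Body weight and tumour volume measured every 3 days.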

[6] = Half life in human liver microsomes at 1 uM in presence of NADPH by LC-MS analysis; assay type: ADME, Microsome
Procedure, shortened: (§4)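 Compound at 1 μM with 0.5 mg/mL human, rat or mouse liver microsomes and 1 mM NADPH. Stopped with acetonitrile at 0, 5, 15, 30, 45, 60 and 90 min, centrifuged. Supernatant analysed by LC-MS/MS.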

A549 = test: Antiproliferative activity against human A549 cells assessed as reduction in cell viability measured after 48 hrs by MTT assay; assay type: functional, cell-based; details: Homo sapiens, A549, 48 h
[7] = Acute toxicity in BALB/c mouse assessed as effect on blood UA level at 800 mg/kg, po measured on day 14; assay type: organism-based; details: in vivo; procedure, shortened: as §2
[8] = Acute toxicity in BALB/c mouse assessed as effect on blood BILT level at 800 mg/kg, po measured on day 14; assay type: organism-based; details: in vivo; procedure, shortened: as §2
Raji [9] = test: Induction of apoptosis in human Raji cells assessed as late apoptotic cells at 0.063 uM measured after 48 hrs by Annexin V-FITC staining based flow cytometry (reference value: 0.7 %); assay type: functional
[10] = Acute toxicity in BALB/c mouse assessed as effect on kidney at 400 mg/kg, po measured on day 14 by H and E staining based light microscopic analysis; assay type: organism-based; details: in vivo; procedure, shortened: as §1
Raji [11] = test: Antitumor activity against human Raji cells xenografted in NOD-SCID nude mouse assessed as tumor growth inhibition at 40 mg/kg/day, po administered 6 days a week for 3 weeks relative to control; assay type: functional; details: read-out: TGI
[12] = Acute toxicity in BALB/c mouse assessed as effect on blood GLU level at 800 mg/kg, po measured on day 14; assay type: organism-based; details: in vivo; procedure, shortened: as §2
[13] = Acute toxicity in BALB/c mouse assessed as effect on blood AST level at 800 mg/kg, po measured on day 14; assay type: organism-based; details: in vivo; procedure, shortened: as §2
MCF7 = test: Antiproliferative activity against human MCF7 cells assessed as reduction in cell viability measured after 48 hrs by MTT assay; assay type: functional, cell-based; details: Homo sapiens, MCF7, 48 h
Raji [14] = test: Antiproliferative activity against human Raji cells assessed as reduction in cell viability measured after 48 hrs by MTT assay; assay type: functional, cell-based; details: Homo sapiens, Raji, 48 h
[15] = Acute toxicity in BALB/c mouse assessed as effect on blood TG level at 800 mg/kg, po measured on day 14; assay type: organism-based; details: in vivo; procedure, shortened: as §2
[16] = Acute toxicity in BALB/c mouse assessed as effect on blood GLU level at 400 mg/kg, po measured on day 14; assay type: organism-based; details: in vivo; procedure, shortened: as §2
[17] = Toxicity in NOD-SCID nude mouse xenografted with human Raji cells assessed as dermatitis at 30 mg/kg/day, po administered 6 days a week for 3 weeks; assay type: organism-based; details: in vivo; procedure, shortened: as §3
[18] = Acute toxicity in BALB/c mouse assessed as effect on blood ALT level at 800 mg/kg, po measured on day 14; assay type: organism-based; details: in vivo; procedure, shortened: as §2
[19] = Acute toxicity in BALB/c mouse assessed as effect on blood CREA level at 400 mg/kg, po measured on day 14; assay type: organism-based; details: in vivo; procedure, shortened: as §2
[20] = Acute toxicity in BALB/c mouse assessed as effect on blood BUN level at 800 mg/kg, po measured on day 14; assay type: organism-based; details: in vivo; procedure, shortened: as §2
[21] = Acute toxicity in po dosed BALB/c mouse assessed as maximum tolerated dose; assay type: organism-based; details: in vivo
Procedure, shortened: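 Acute oral dose-escalation in female and male BALB/c mice, 6-8 weeks old, dosed within 24 h. MTD is the highest dose without obvious side effects: body weight loss, diarrhea, anorexia, skin ulcer or toxic death.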

Raji [22] = test: Antitumor activity against human Raji cells xenografted in NOD-SCID nude mouse assessed as tumor growth inhibition at 80 mg/kg/day, po administered 6 days a week for 3 weeks relative to control; assay type: functional; details: read-out: TGI
[23] = Acute toxicity in BALB/c mouse assessed as effect on blood TP level at 800 mg/kg, po measured on day 14; assay type: organism-based; details: in vivo; procedure, shortened: as §2
[24] = Stability of the compound in pH 9 buffer assessed as decrease in compound concentration at 0.01 mg/ml measured up to 24 hrs by LC-MS analysis; assay type: physicochemical; details: read-out: Drug degradation
Procedure, shortened: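 Compound at 0.01 mg/mL final in buffer containing 10% acetonitrile at pH 1.0, 4.5, 6.6, 7.4 or 9.0. Held at 37 °C, sampled at 0, 2, 4, 6, 8, 10, 12 and 24 h. Remaining compound by LC-MS.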

[25] = Acute toxicity in BALB/c mouse assessed as effect on blood ALP level at 800 mg/kg, po measured on day 14; assay type: organism-based; details: in vivo; procedure, shortened: as §2
[26] = Half life in mouse liver microsomes at 1 uM in presence of NADPH by LC-MS analysis; assay type: ADME, Microsome; procedure, shortened: as §4
[27] = Acute toxicity in BALB/c mouse assessed as effect on blood TP level at 400 mg/kg, po measured on day 14; assay type: organism-based; details: in vivo; procedure, shortened: as §2
[28] = Acute toxicity in BALB/c mouse assessed as effect on spleen at 400 mg/kg, po measured on day 14 by H and E staining based light microscopic analysis; assay type: organism-based; details: in vivo; procedure, shortened: as §1

For `O=C1c2ccccc2C(=O)c2c1nnn2-c1cc(F)c(-c2ccccc2F)c(F)c1`, the Activity [1] was “Non-Toxic”, the IC50 [2] was 4.5 nM and the Activity (Raji [3]) was 76.62%. For the same compound, the Activity [4] was “Non-Toxic”, the IC50 (NAMALVA) was 990 nM and the Activity [5] was “Non-Toxic”. For the same compound, the half-life at 1 µM ([6]; liver microsomes) was 32 min, the t1/2 ([6]; microsomes, 1 µM) was 63 min and the IC50 (A549) was 1650 nM. For the same compound, the Activity [7] was “Non-Toxic”, the Activity [8] was “Non-Toxic” and the Activity (Raji [9]) was 4.26%. The Activity [10] was “Non-Toxic”, the inhibition in vivo at 40 mg/kg/day (Raji [11]) was 52% and the Activity [12] was “Non-Toxic”. The Activity [13] was “Non-Toxic”, the IC50 (MCF7) was 9610 nM and the IC50 (Raji [14]) was 160 nM. For the same compound, the Activity [15] was “Non-Toxic”, the Activity [16] was “Non-Toxic” and the Activity [17] was “Non-Toxic”. For the same compound, the Activity [18] was “Non-Toxic”, the Activity [19] was “Non-Toxic” and the Activity [20] was “Non-Toxic”. It also gave an MTD ([21]; BALB/c, read-out: MTD) of 400 mg/kg, an MTD [21] of 800 mg/kg and an inhibition in vivo at 80 mg/kg/day (Raji [22]) of 68%. For the same compound, the Activity [23] was “Non-Toxic”, the degraded at 24 h, 0.01 mg/ml [24] was 15% and the Activity [25] was “Non-Toxic”. For the same compound, the half-life at 1 µM ([26]; liver microsomes) was 37 min, the t1/2 ([26]; microsomes, 1 µM) was 50 min and the Activity [27] was “Non-Toxic”. For the same compound, the Activity [28] was “Non-Toxic”.
